Screening results: PubChem, The Scripps Research Institute Molecular Screening Center
CHRM4 PAM = human M4 muscarinic receptor positive allosteric modulators, primary screen, CHO-K1 cells, Fluo-8 calcium fluorescence | Muscarinic acetylcholine receptor M4 (Homo sapiens), P08173 | AID 624126, 2012 | CHO-K1 hM4/Gqi5, ACh EC20; 0% = ACh EC20, 100% = maximal ACh | activation, % at 3 µM | 360,000 tested, 0.4% active;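 active = activation above its plate's cutoff, the mean activation of sample wells plus 3 SD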
M5 antag = human M5 muscarinic receptor antagonists, primary screen, CHO cells, Fluo-8 calcium fluorescence | Muscarinic acetylcholine receptor M5 (Homo sapiens), P08912 | CHO-hM5 cells, ACh EC80 | inhibition, % at 3 µM | 360,000 tested, 0.59% active | AID 624040, 2012;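 active = inhibition above a per-plate cutoff, the mean of that plate's test compounds plus 3 SD, cut at about 27% in these data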;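 note: 0% = acetylcholine EC80 with DMSO and 100% = DMSO without agonist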
Target sequence (P08912 whole entry, looked up): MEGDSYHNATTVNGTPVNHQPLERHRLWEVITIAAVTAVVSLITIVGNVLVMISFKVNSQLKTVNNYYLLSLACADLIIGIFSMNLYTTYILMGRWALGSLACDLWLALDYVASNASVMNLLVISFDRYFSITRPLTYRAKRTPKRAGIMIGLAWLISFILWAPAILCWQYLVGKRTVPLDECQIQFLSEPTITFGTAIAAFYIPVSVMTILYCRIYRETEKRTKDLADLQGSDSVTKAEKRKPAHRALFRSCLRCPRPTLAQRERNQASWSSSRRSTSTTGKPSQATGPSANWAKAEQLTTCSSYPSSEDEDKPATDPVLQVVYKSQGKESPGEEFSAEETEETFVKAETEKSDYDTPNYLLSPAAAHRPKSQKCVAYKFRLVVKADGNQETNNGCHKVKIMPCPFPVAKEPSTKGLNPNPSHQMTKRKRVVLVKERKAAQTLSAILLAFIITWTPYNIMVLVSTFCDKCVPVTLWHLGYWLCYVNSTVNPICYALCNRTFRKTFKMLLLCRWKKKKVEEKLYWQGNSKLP
M4 antag = human M4 muscarinic receptor antagonists, primary screen, CHO cells, Fluo-8 calcium fluorescence; Muscarinic acetylcholine receptor M4 (Homo sapiens), P08173; CHO-hM4 cells, ACh EC80; inhibition, % at 3 µM; 360,000 tested, 0.73% active; AID 624125, 2012;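 active = inhibition above its plate's cutoff, the mean inhibition of sample wells plus 3 SD, cut at about 27% in these data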;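 note: 0% = acetylcholine EC80 with DMSO and 100% = DMSO without agonist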
CHRM4 agonist = human M4 muscarinic receptor agonists, primary screen, CHO-K1 cells, Fluo-8 calcium fluorescence; activation, % at 3 µM; Muscarinic acetylcholine receptor M4 (Homo sapiens), P08173; CHO-K1 hM4/Gqi5; vehicle 0%, full acetylcholine response 100%; 360,000 tested, 0.14% active;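 active = activation above the run mean over all test wells plus 3 SD, cut at about 32% in these data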;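 note: peak over basal fluorescence ratio per well then scaled between controls; 0% = DMSO wells and 100% = acetylcholine at EC100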
M5 ag = human M5 muscarinic receptor agonists, primary screen, CHO-K1 cells, Fluo-8 calcium fluorescence; Muscarinic acetylcholine receptor M5 (Homo sapiens), P08912; CHO-K1 hM5 cells; 0% DMSO wells, 100% maximal acetylcholine response; activation, % at 3 µM; 360,000 tested, 0.19% active;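 active = activation above the run's mean over test compounds plus 3 SD, cut at about 23% in these data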;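 note: signal is peak over basal fluorescence ratio across the kinetic read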
CHRM5 PAM = human M5 muscarinic receptor positive allosteric modulators, primary screen, CHO-K1 cells, Fluo-8 calcium fluorescence. CHO-K1 hM5, ACh EC20 PAM; 0% = ACh EC20, 100% = ACh EC100. activation, % at 3 µM. 360,000 tested, 0.3% active. AID 624038, 2012;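 active = activation above the run cutoff, the mean activation of all test compounds plus 3 SD, cut at about 18% in these data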
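Assay system: CHO-K1 hM5 cells / Incubation: Fluo-8 loading 80 min at 37 °C plus 30 min room temperature / Technique: Fluo-8 calcium dye fluorescence, kinetic read / Repeats: single replicate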
* marks the source's active call; other numbers are inactive results; ! = not confirmed by another sample. Shown are actives, neighbours in structure and some others; about 1.9% of the full set was active somewhere.

Screening Cc1c(O)cccc1C(=O)N[C@@H](CSc1ccccc1)[C@H](O)CN1C[C@H]2CCCC[C@H]2C[C@H]1C(=O)NC(C)(C)C returned CHRM4 PAM -14, M5 antag 85*!, M4 antag -3, CHRM4 agonist 44*!, M5 ag 98*! and CHRM5 PAM -20.
`Cc1sc(NC(=S)NC(=O)CCc2ccccc2)c(C(N)=O)c1C` gave CHRM4 PAM 2, M5 antag 2, M4 antag 0, CHRM4 agonist 2, M5 ag 0 and CHRM5 PAM 1.
Screening O=C(O)c1ccccc1C(=O)Nc1nc(-c2ccc3ccccc3c2)cs1 returned CHRM4 PAM 24*, M5 antag 9, M4 antag 3, CHRM4 agonist -2, M5 ag -3 and CHRM5 PAM 4.
`c1ccc(CNc2nc(NCCOc3ccccc3)c3sccc3n2)cc1` gave CHRM4 PAM -16, M5 antag 35*, M4 antag 54*, CHRM4 agonist 58*, M5 ag 21 and CHRM5 PAM -21.
CNc1nc(NCc2cccc(OC)c2)c2sccc2n1 was read as CHRM4 PAM -7, M5 antag 6, M4 antag 1, CHRM4 agonist 11, M5 ag 9 and CHRM5 PAM -13.
`CC(C)C(=O)Nc1cccc(C(=O)Nc2ccc(S(=O)(=O)Nc3nccs3)cc2)c1` gave CHRM4 PAM 4, M5 antag 8, M4 antag -1, CHRM4 agonist 1, M5 ag -2 and CHRM5 PAM 1.
Cc1cc(N2CCCCC2)nc(NCc2ccccc2)n1 was read as CHRM4 PAM -17, M5 antag 8, M4 antag 8, CHRM4 agonist 37*, M5 ag 33* and CHRM5 PAM -24.
For O=C(Nc1ccc(Oc2ccccc2)cc1)c1ccc2sc([C@H]3C[C@H](O)[C@@H](CO)O3)nc2c1 the results were CHRM4 PAM -2, M5 antag 8, M4 antag 28*, CHRM4 agonist 9, M5 ag 4 and CHRM5 PAM -3.
For O=C(COc1ccccc1Cl)Nc1ccc(S(=O)(=O)Nc2ccccn2)cc1 the results were CHRM4 PAM 0, M5 antag 14, M4 antag -1, CHRM4 agonist 6, M5 ag 0 and CHRM5 PAM -6.
`C[C@@H](CN1CCC[C@H]1CN1C(N)=NC[C@@H]1Cc1ccccc1)N1C[C@@H](Cc2ccccc2)N(CCc2ccc(Cl)c(Cl)c2)C1=N` gave CHRM4 PAM -16, M5 antag 39*, M4 antag 18, CHRM4 agonist 1, M5 ag -12 and CHRM5 PAM -39.
Screening COc1ccc2noc3c2c1C(=O)c1ccccc1-3 returned CHRM4 PAM -22, M5 antag 28*, M4 antag 36*, CHRM4 agonist 59*, M5 ag 51* and CHRM5 PAM -17.
`Cc1ccc(NC2=NCC(=O)N2Cc2ccc3c(c2)OCO3)c(C)c1` gave CHRM4 PAM 5, M5 antag -8, M4 antag -8, CHRM4 agonist 3, M5 ag 1 and CHRM5 PAM 6.
Screening Cc1ccc(NC(=S)NCc2ccc(S(N)(=O)=O)cc2)c(C)c1 returned CHRM4 PAM 7, M5 antag -2, M4 antag 28*, CHRM4 agonist 1, M5 ag 2 and CHRM5 PAM 1.
CCOC(=O)Cc1csc(NC(=O)Nc2cccc(Cl)c2)n1 was read as CHRM4 PAM -9, M5 antag 29*, M4 antag 0, CHRM4 agonist 17, M5 ag 5 and CHRM5 PAM -18.
For COc1ccc2[nH]cc(CCNC(=O)COc3cc(C)cc4oc(=O)cc(C)c34)c2c1 the results were CHRM4 PAM -13, M5 antag 7, M4 antag 8, CHRM4 agonist 14, M5 ag 2 and CHRM5 PAM -15.
For Cn1c(=O)[nH]c(=O)c2c1nc(N1CCCCC1)n2CCSc1nc2ccccc2o1 the results were CHRM4 PAM -13, M5 antag 10, M4 antag 81*, CHRM4 agonist 0, M5 ag -1 and CHRM5 PAM -11.
`COc1ccc(-n2c(-c3ccc(Cl)cc3)c[n+]3c2CCc2ccccc2-3)cc1` gave CHRM4 PAM -14, M5 antag 11, M4 antag 24, CHRM4 agonist 1, M5 ag -10 and CHRM5 PAM -4.
Screening COc1ccc(Cl)cc1Cn1c(C)c(C(=O)NCc2ccc(C#N)cc2)sc1=O returned CHRM4 PAM -16, M5 antag 3, M4 antag 12, CHRM4 agonist 7, M5 ag 5 and CHRM5 PAM -10.
For Cc1sc2ncnc(N3CCC(C(=O)Nc4ccc(Br)cc4Br)CC3)c2c1C the results were CHRM4 PAM 22*, M5 antag -2, M4 antag -5, CHRM4 agonist 0, M5 ag 2 and CHRM5 PAM 0.
Screening CCCN1C(=O)/C(=C/c2c(N3CCNC(=O)C3CC(=O)OCC)nc3c(C)cccn3c2=O)SC1=S (stereo not drawn) returned CHRM4 PAM -10, M5 antag 22, M4 antag 13, CHRM4 agonist 12, M5 ag 25* and CHRM5 PAM -24.
For CCc1ccc2[nH]c(C(=O)Nc3ccc(C)c(F)c3)cc2c1 the results were CHRM4 PAM -4, M5 antag 18, M4 antag 3, CHRM4 agonist 2, M5 ag -2 and CHRM5 PAM -2.
CCC(=O)OCCNc1cc(SCCC(=O)OC)c2nonc2c1[N+](=O)[O-] was read as CHRM4 PAM 2, M5 antag 4, M4 antag -6, CHRM4 agonist 2, M5 ag -5 and CHRM5 PAM -5.
CCCN1C(C)C(C(=O)OCC)=CN(Cc2cccc(I)c2)S1(=O)=O (stereo not drawn) was read as CHRM4 PAM -7, M5 antag -2, M4 antag -3, CHRM4 agonist 0, M5 ag 2 and CHRM5 PAM -7.
Screening O=C(CSc1nnc2ccc(-c3ccccn3)nn12)Nc1ccc(F)cc1F returned CHRM4 PAM -1, M5 antag -9, M4 antag -4, CHRM4 agonist 0, M5 ag 2 and CHRM5 PAM 3.
For Cc1n(Cc2ccccc2)c2cc([N+](=O)[O-])ccc2[n+]1Cc1ccccc1 the results were CHRM4 PAM 0, M5 antag 9, M4 antag 2, CHRM4 agonist 0, M5 ag -2 and CHRM5 PAM 2.
